Source: BindingDB's records for doi:10.1016/j.bmcl.2007.08.013 (Schering-Plough Research Institute, 2007)

What was measured:
[1] = target: T1, Amyloid-beta precursor protein (Homo sapiens, UniProt P05067); assay: Inhibition of gamma-secretase assessed as reduction of cell A-beta-40 level
[2] = target: T1, Amyloid-beta precursor protein; assay: Inhibition of gamma-secretase assessed as reduction of membrane A-beta-40 level
How it was run: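 Membrane-based γ-secretase assay with Aβ40 as read-out; IC50 in nM, reported as means of two experiments.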

T1 sequence (P05067 whole entry): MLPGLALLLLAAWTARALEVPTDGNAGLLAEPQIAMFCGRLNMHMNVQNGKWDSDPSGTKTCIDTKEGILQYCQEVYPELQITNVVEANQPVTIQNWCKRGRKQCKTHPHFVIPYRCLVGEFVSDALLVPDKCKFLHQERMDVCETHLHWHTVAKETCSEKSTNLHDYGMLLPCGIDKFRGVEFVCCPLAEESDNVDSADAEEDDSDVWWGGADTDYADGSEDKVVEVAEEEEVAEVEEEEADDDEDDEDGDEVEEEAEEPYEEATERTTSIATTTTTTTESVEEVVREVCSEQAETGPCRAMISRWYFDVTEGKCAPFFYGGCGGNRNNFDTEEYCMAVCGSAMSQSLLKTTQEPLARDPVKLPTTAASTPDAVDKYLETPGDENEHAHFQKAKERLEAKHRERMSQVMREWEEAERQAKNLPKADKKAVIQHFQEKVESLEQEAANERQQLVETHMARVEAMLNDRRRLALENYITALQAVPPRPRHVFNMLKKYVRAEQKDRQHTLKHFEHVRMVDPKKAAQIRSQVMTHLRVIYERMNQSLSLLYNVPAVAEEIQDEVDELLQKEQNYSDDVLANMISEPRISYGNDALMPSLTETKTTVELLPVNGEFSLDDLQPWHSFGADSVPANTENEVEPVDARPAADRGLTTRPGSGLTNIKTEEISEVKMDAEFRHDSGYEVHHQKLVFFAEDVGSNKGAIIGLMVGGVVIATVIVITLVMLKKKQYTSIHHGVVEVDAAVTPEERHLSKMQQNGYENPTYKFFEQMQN

Compound	IC50 [1] [nM]	IC50 [2] [nM]
CC[C@@H]1CCC[C@H](C2(OC(=O)N3CCC(N4CCCCC4)CC3)CC2)N1S(=O)(=O)c1cc(F)cc(F)c1 [1-((2R,6R)-1-(3,5-difluorophenylsulfonyl)-6-ethylpiperidin-2-yl)cyclopropyl 4-(piperidin-1-yl)piperidine-1-carboxylate]	144	29
CC[C@@H]1CCC[C@H](C2(OC(=O)N3CCC(CCO)(OC)CC3)CC2)N1S(=O)(=O)c1ccc(Cl)cc1 [1-((2R,6R)-1-(4-chlorophenylsulfonyl)-6-ethylpiperidin-2-yl)cyclopropyl 4-(2-hydroxyethyl)-4-methoxypiperidine-1-carboxylate]	20	9
CC[C@@H]1CCC[C@H](C2(OC(=O)N3CCN(C(C)(C)CO)CC3)CC2)N1S(=O)(=O)c1ccc(F)cc1 [1-((2R,6R)-6-ethyl-1-(4-fluorophenylsulfonyl)piperidin-2-yl)cyclopropyl 4-(1-hydroxy-2-methylpropan-2-yl)piperazine-1-carboxylate]	25	10
O=C(OC1([C@H]2CCC[C@@H](c3cc(F)cc(F)c3)N2S(=O)(=O)c2ccc(Cl)cc2)CC1)N1CCC(N2CCCCC2)CC1 [1-((2R,6S)-1-(4-chlorophenylsulfonyl)-6-(3,5-difluorophenyl)piperidin-2-yl)cyclopropyl 4-(piperidin-1-yl)piperidine-1-carboxylate]	–	0.3
CC[C@@H]1CCC[C@H](C2(OC(=O)N3CCN(CCO)[C@@H](C)C3)CC2)N1S(=O)(=O)c1ccc(Cl)cc1 [(S)-1-((2R,6R)-1-(4-chlorophenylsulfonyl)-6-ethylpiperidin-2-yl)cyclopropyl 4-(2-hydroxyethyl)-3-methylpiperazine-1-carboxylate]	10	13
